Experimental data as given in ChEMBL document CHEMBL1152767, “Synthesis and pharmacological evaluation of new arylpiperazines N-[4-[4-(aryl) piperazine-1-yl]-phenyl]-amine derivatives: putative role of 5-HT1A receptors” (2009).
The source made the active and inactive calls. No cut-off for these calls is given here.

What was measured:
Rattus norvegicus [1] = assay: Anxiolytic activity in Wistar rat assessed as time spent into open arms at 3 mg/kg, ip administered 60 mins before evaluation and measured during 5 mins by elevated plus-maze test; format: functional; conditions: route intraperitoneal
Outline: (§1)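 Male Wistar rats, 6–8 weeks, 120–150 g, given test agents ip (2 ml/kg; vehicle saline with 1% tween 80 and 1% DMSO) 60 min before testing; WAY-100635 0.5 mg/kg ip 15 min before treatment where used. Maze: two open, two closed arms 50 × 10 cm, raised 50 cm; rat placed centrally facing open arm; 5 min video recording; mean ± S.E.M., n = 8.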

Rattus norvegicus [2] = assay: Anxiolytic activity in ip dosed Wistar rat assessed as decrease in glyoxalase 1 activity in brain; format: functional; parameters: scale not given: the % may be the effect or the level left
Outline: (§2)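 Rat brain homogenised at 20% in 0.1 M potassium phosphate pH 7.4 with 0.25 M sucrose; spun 800g then 10,500g (4 °C) to give post-mitochondrial supernatant for glutathione reductase, and further 36,000g 1 h for cytosol for glyoxalase 1 (modified Racker method); protein by Lowry with BSA standard.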

Rattus norvegicus [3] = assay: Anxiolytic activity in Wistar rat assessed as decrease in extracellular serotonin level in brain at 3 mg/kg, ip in presence of WAY-100635 relative to control; format: functional; parameters: scale not given: the % may be the effect or the level left; conditions: route intraperitoneal
Outline: (§3)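 Male Wistar rats dosed ip (vehicle saline/1% tween 80/1% DMSO), WAY-100635 0.5 mg/kg ip 15 min prior where used; decapitated 1 h after dosing, brains frozen at -80 °C. Tissue sonicated in 0.4 M perchloric acid, citrate/phosphate/EDTA added, centrifuged 12,000g at 4 °C; supernatant run on reversed-phase C18 HPLC with fluorescence detection (ex 280, em 340 nm).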

Rattus norvegicus [4] = assay: Anxiolytic activity in Wistar rat assessed as number of entries into open arms at 3 mg/kg, ip administered 60 mins before evaluation and measured during 5 mins by elevated plus-maze test; format: functional; conditions: route intraperitoneal; outline: as §1
Rattus norvegicus [5] = assay: Anxiolytic activity in Wistar rat assessed as decrease in time spent into open arms treated ip 60 mins before evaluation and measured during 5 mins by elevated plus-maze test in presence of WAY-100635; format: functional; parameters: scale not given: the % may be the effect or the level left; outline: as §1
Rattus norvegicus [6] = assay: Anxiolytic activity in Wistar rat assessed as total number of entries at 3 mg/kg, ip administered 60 mins before evaluation and measured during 5 mins by elevated plus-maze test; format: functional; conditions: route intraperitoneal; outline: as §1
Rattus norvegicus [7] = assay: Anxiolytic activity in Wistar rat assessed as number of entries into closed arms at 3 mg/kg, ip administered 60 mins before evaluation and measured during 5 mins by elevated plus-maze test; format: functional; conditions: route intraperitoneal; outline: as §1
Rattus norvegicus [8] = assay: Anxiolytic activity in Wistar rat assessed as decrease in extracellular serotonin level in brain at 3 mg/kg, ip relative to control; format: functional, organism-based; parameters: dose 3 mg/kg; outline: as §3
Rattus norvegicus [9] = assay: Anxiolytic activity in ip dosed Wistar rat assessed as decrease in extracellular serotonin level in brain coadministered with WAY-100635 relative to control; format: functional; parameters: scale not given: the % may be the effect or the level left; outline: as §3
Rattus norvegicus [10] = assay: Anxiolytic activity in ip dosed Wistar rat assessed as decrease in glutathione reductase activity in brain; format: functional; parameters: scale not given: the % may be the effect or the level left; outline: as §2
Rattus norvegicus [11] = assay: Anxiolytic activity in Wistar rat assessed as blocked of time spent into open arms at 3 mg/kg, ip administered 60 mins before evaluation and measured during 5 mins by elevated plus-maze test in presence of 0.5 mg/kg, ip WAY-100635; format: functional, organism-based; outline: as §1
Rattus norvegicus [12] = assay: Anxiolytic activity in Wistar rat assessed as total number of entries at 5 mg/kg, ip administered 60 mins before evaluation and measured during 5 mins by elevated plus-maze test; format: functional; conditions: route intraperitoneal
Outline: (§4)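 Male Wistar rats, 6–8 weeks, 120–150 g, housed at 25 ± 2 °C with free food and water. Dosed ip at 2 ml/kg in saline with 1% tween 80 and 1% DMSO, which alone served as control; n = 8. Maze arms 50 × 10 cm, 50 cm above floor. Rat placed centrally facing an open arm, recorded by camera between 9:00 and 15:00 h.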

Rattus norvegicus [13] = assay: Anxiolytic activity in Wistar rat assessed as number of entries into closed arms at 5 mg/kg, ip administered 60 mins before evaluation and measured during 5 mins by elevated plus-maze test; format: functional; conditions: route intraperitoneal; outline: as §4
Rattus norvegicus [14] = assay: Anxiolytic activity in Wistar rat assessed as number of entries into open arms at 5 mg/kg, ip administered 60 mins before evaluation and measured during 5 mins by elevated plus-maze test; format: functional; conditions: route intraperitoneal; outline: as §4
Rattus norvegicus [15] = assay: Anxiolytic activity in Wistar rat assessed as time spent into open arms at 5 mg/kg, ip administered 60 mins before evaluation and measured during 5 mins by elevated plus-maze test; format: functional; conditions: route intraperitoneal; outline: as §4
Rattus norvegicus [16] = assay: Anxiolytic activity in Wistar rat assessed as number of entries into closed arms at 1 mg/kg, ip administered 60 mins before evaluation and measured during 5 mins by elevated plus-maze test; format: functional; conditions: route intraperitoneal; outline: as §4
Rattus norvegicus [17] = assay: Anxiolytic activity in Wistar rat assessed as total number of entries at 1 mg/kg, ip administered 60 mins before evaluation and measured during 5 mins by elevated plus-maze test; format: functional; conditions: route intraperitoneal; outline: as §4
Rattus norvegicus [18] = assay: Anxiolytic activity in Wistar rat assessed as time spent into open arms at 1 mg/kg, ip administered 60 mins before evaluation and measured during 5 mins by elevated plus-maze test; format: functional; conditions: route intraperitoneal; outline: as §4
Rattus norvegicus [19] = assay: Anxiolytic activity in Wistar rat assessed as number of entries into open arms at 1 mg/kg, ip administered 60 mins before evaluation and measured during 5 mins by elevated plus-maze test; format: functional; conditions: route intraperitoneal; outline: as §4

What does the source list for `CCOC(=O)Nc1ccc(N2CCN(c3ccccc3OC)CC2)cc1`?
Activity (Rattus norvegicus [1]): 84.36%; Activity (Rattus norvegicus [2]): 17%; Activity (Rattus norvegicus [3]): 32%; Activity (Rattus norvegicus [4]): 35.23%; Activity (Rattus norvegicus [5]): 20%; Activity (Rattus norvegicus [6]): 18.21; Activity (Rattus norvegicus [7]): 11.8; Activity (Rattus norvegicus [8]): Active; Activity (Rattus norvegicus [9]): 24%; Activity (Rattus norvegicus [10]): 12%

How did the Activity (Rattus norvegicus [1]) turn out when `O=C(Nc1ccc(N2CCN(CCc3ccccc3)CC2)cc1)c1ccc(Cl)nc1` was run?
The Activity was 50.58%.

What about the Activity (Rattus norvegicus [4]) of the same compound?
Its Activity is 22.9%.

And the Activity (Rattus norvegicus [6])?
Its Activity is 14.48.

And the Activity (Rattus norvegicus [7])?
The Activity was 11.17.

`CCOC(=O)Nc1ccc(N2CCN(c3ccccc3)CC2)cc1` was tested. Which Activity (Rattus norvegicus [1]) did it give?
Its Activity is 87.6%.

And the Activity (Rattus norvegicus [2])?
Its Activity is 20%.

What about the Activity (Rattus norvegicus [3]) of the same compound?
The Activity was 38%.

And the Activity (Rattus norvegicus [4])?
Its Activity is 40.64%.

What about the Activity (Rattus norvegicus [5]) of the same compound?
The Activity was 35%.

And the Activity (Rattus norvegicus [6])?
Its Activity is 15.48.

What about the Activity (Rattus norvegicus [7]) of the same compound?
Its Activity is 9.19.

What about the Activity (Rattus norvegicus [8]) of the same compound?
Its Activity is “Active”.

What about the Activity (Rattus norvegicus [9]) of the same compound?
Its Activity is 30%.

What about the Activity (Rattus norvegicus [11]) of the same compound?
Its Activity is “inactive”.

What about the Activity (Rattus norvegicus [10]) of the same compound?
Its Activity is 15%.

What does the source list for `O=C1CC2(CCCC2)CC(=O)N1CCCCN1CCN(c2ncccn2)CC1` [BUSPIRONE]?
Activity (Rattus norvegicus [12]): 14.26; Activity (Rattus norvegicus [13]): 8.91; Activity (Rattus norvegicus [14]): 37.52%; Activity (Rattus norvegicus [15]): 85.56%

`O=C(Nc1ccc(N2CCN(c3ccccc3)CC2)cc1)c1ccc(Cl)nc1` was tested. Which Activity (Rattus norvegicus [1]) did it give?
The Activity was 56.94%.

What about the Activity (Rattus norvegicus [4]) of the same compound?
Its Activity is 27.48%.

And the Activity (Rattus norvegicus [6])?
The Activity was 16.46.

And the Activity (Rattus norvegicus [7])?
The Activity was 11.94.

With `COc1ccccc1N1CCN(c2ccc(NC(=O)c3ccc(Cl)nc3)cc2)CC1` as the compound, how does the Activity (Rattus norvegicus [1]) read?
Its Activity is 54.69%.

And the Activity (Rattus norvegicus [4])?
Its Activity is 28.42%.

And the Activity (Rattus norvegicus [6])?
Its Activity is 15.26.

And the Activity (Rattus norvegicus [7])?
Its Activity is 10.93.

Which Activity (Rattus norvegicus [1]) does the source give for `COc1ccccc1N1CCN(c2ccc(NC(C)=O)cc2)CC1` here?
The Activity was 58.77%.

And the Activity (Rattus norvegicus [4])?
Its Activity is 28.74%.

What about the Activity (Rattus norvegicus [6]) of the same compound?
Its Activity is 15.45.

And the Activity (Rattus norvegicus [7])?
The Activity was 9.01.

Which Activity (Rattus norvegicus [1]) does the source give for `O=C(Nc1ccc(N2CCN(c3ccccc3Cl)CC2)cc1)c1ccc(Cl)nc1` here?
Its Activity is 53.67%.

What about the Activity (Rattus norvegicus [4]) of the same compound?
The Activity was 24.56%.

And the Activity (Rattus norvegicus [6])?
Its Activity is 12.98.

What about the Activity (Rattus norvegicus [7]) of the same compound?
Its Activity is 9.8.

With `CCOC(=O)Nc1ccc(N2CCN(CCc3ccccc3)CC2)cc1` as the compound, how does the Activity (Rattus norvegicus [1]) read?
Its Activity is 53.94%.

And the Activity (Rattus norvegicus [4])?
Its Activity is 28.49%.

And the Activity (Rattus norvegicus [6])?
Its Activity is 13.85.

What about the Activity (Rattus norvegicus [7]) of the same compound?
Its Activity is 9.91.

How did the Activity (Rattus norvegicus [1]) turn out when `CC(=O)Nc1ccc(N2CCN(c3ccccc3Cl)CC2)cc1` was run?
The Activity was 57.3%.

And the Activity (Rattus norvegicus [4])?
The Activity was 26.89%.

What about the Activity (Rattus norvegicus [6]) of the same compound?
Its Activity is 16.82.

And the Activity (Rattus norvegicus [7])?
The Activity was 12.3.

How did the Activity (Rattus norvegicus [1]) turn out when `CC(=O)Nc1ccc(N2CCN(CCc3ccccc3)CC2)cc1` was run?
Its Activity is 53.67%.

And the Activity (Rattus norvegicus [4])?
The Activity was 25.98%.

What about the Activity (Rattus norvegicus [6]) of the same compound?
The Activity was 13.86.

What about the Activity (Rattus norvegicus [7]) of the same compound?
The Activity was 10.26.

Which Activity (Rattus norvegicus [1]) does the source give for `CC(=O)Nc1ccc(N2CCN(c3ccccc3)CC2)cc1` here?
The Activity was 62.67%.

What about the Activity (Rattus norvegicus [4]) of the same compound?
Its Activity is 29.42%.

And the Activity (Rattus norvegicus [6])?
Its Activity is 14.28.

What about the Activity (Rattus norvegicus [7]) of the same compound?
The Activity was 10.08.

`CN1C(=O)CN=C(c2ccccc2)c2cc(Cl)ccc21` [DIAZEPAM] was tested. Which Activity (Rattus norvegicus [16]) did it give?
Its Activity is 10.13.

What about the Activity (Rattus norvegicus [17]) of the same compound?
The Activity was 18.47.

And the Activity (Rattus norvegicus [18])?
The Activity was 105.36%.

And the Activity (Rattus norvegicus [19])?
Its Activity is 45.16%.

For `CCOC(=O)Nc1ccc(N2CCN(c3ccccc3Cl)CC2)cc1`, which Activity (Rattus norvegicus [1]) is on record?
The Activity was 58.98%.

What about the Activity (Rattus norvegicus [4]) of the same compound?
The Activity was 30.27%.

And the Activity (Rattus norvegicus [6])?
The Activity was 13.98.

And the Activity (Rattus norvegicus [7])?
Its Activity is 9.75.
